Measured values: article PMC4766003 (Biomacromolecules, 2015)

Molecular target: Concanavalin A (Con A) (Canavalia ensiformis, UniProt P02866)
Test: isothermal titration calorimetry, one-site model
Assay type: binding
Settings: 100 mM acetate pH 4.6, 1 mM MnCl2, 1 mM CaCl2, 30 mM NaCl, 25 °C; dimeric Con A
How it was run: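 Con A dialysed (10 kDa cutoff) into the assay buffer, with concentration from A280 (A1%,1cm = 12.4, monomer basis). Glycopolymer ligands were dialysed and quantified colorimetrically. Titrant in the same buffer was injected into Con A at 25 °C, stirred at 1000 rpm. Con A 0.42–0.06 mM; polymers 0.338–0.017 mM at 2 s intervals; monomers 7.55–8.03 mM at 4 s intervals. One-site fit floated ΔH, Ka and n.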

Sequence of Concanavalin A (Con A) (P02866 30-148 limits assumed): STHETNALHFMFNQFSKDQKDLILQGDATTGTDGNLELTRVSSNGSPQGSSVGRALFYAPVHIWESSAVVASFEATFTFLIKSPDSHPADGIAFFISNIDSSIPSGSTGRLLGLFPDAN
Sequence of Concanavalin A (Con A) (P02866 164-281 limits assumed): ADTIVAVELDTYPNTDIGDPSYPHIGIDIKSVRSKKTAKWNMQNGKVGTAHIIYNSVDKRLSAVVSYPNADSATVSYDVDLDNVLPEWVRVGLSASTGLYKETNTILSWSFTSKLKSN

| Substance | Ka (M^-1 × 10^3)^c |
| --- | --- |
| Man-Man [22b] | 17.3 × 10^3 |
| Man-Glc [25b] | 8.56 × 10^3 |
